Activity calls are given as the source filed them. The calls are words filed in the database; no cut-off is given here.
Columns and labels:
[1] = system: Calvarial osteoblast; assay: Osteogenic activity in Sprague-Dawley rat calvarial osteoblasts assessed as BMP-2 level at 1 nM after 48 hrs by ELISA relative to control; format: functional
[2] = system: Calvarial osteoblast; assay: Osteogenic activity in Sprague-Dawley rat calvarial osteoblasts assessed as BMP-2 level at 10 nM after 48 hrs by ELISA relative to control; format: functional
[3] = system: Calvarial osteoblast; assay: Osteogenic activity in Sprague-Dawley rat calvarial osteoblasts assessed as BMP-2 level at 0.1 nM after 48 hrs by ELISA relative to control; format: functional
[4] = system: Calvarial osteoblast; assay: Osteogenic activity in Sprague-Dawley rat calvarial osteoblasts assessed as BMP-2 level at 1000 nM after 48 hrs by ELISA relative to control; format: functional
[5] = system: Calvarial osteoblast; assay: Osteogenic activity in Sprague-Dawley rat calvarial osteoblasts assessed as BMP-2 level at 100 nM after 48 hrs by ELISA relative to control; format: functional
[6] = system: Rattus norvegicus; assay: Osteogenic activity in Sprague-Dawley rat femur drill-hole fracture model assessed as bone formation at 5 mg/kg/day after 2 weeks by calcein labeling-based confocal microscopy relative to vehicle-treated control; format: functional
In short: (§1)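 Bilateral femoral diaphysis drill-hole (0.8 mm bit, 2 cm above knee) in rats, 10 per group. Daily dosing at 1.0 or 5.0 mg·kg⁻¹·day⁻¹, or gum acacia/water vehicle, from the day after injury for 2 weeks. Calcein 20 mg/kg i.p. given 2 days before autopsy. Acrylic-embedded 50 μm sections imaged by confocal microscopy; calcein intensity quantified. Mean ± SEM.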

[7] = system: Rattus norvegicus; assay: Toxicity in Sprague-Dawley rat assessed as effect on aorta BMP-4 mRNA expression at 1 to 5 mg/kg/day after 2 weeks by qPCR analysis relative to vehicle-treated control; format: organism-based; details: in vivo, 336 h
[8] = system: Calvarial osteoblast; assay: Osteogenic activity in Sprague-Dawley rat calvarial osteoblasts assessed as BMP-2 mRNA expression at 0.1 to 1000 nM after 48 hrs by qPCR analysis relative to control; format: functional, cell-based
[9] = system: Rattus norvegicus; assay: Toxicity in Sprague-Dawley rat assessed as effect on cuspid valve BMP-7 mRNA expression at 1 to 5 mg/kg/day after 2 weeks by qPCR analysis relative to vehicle-treated control; format: organism-based; details: in vivo, 336 h
[10] = system: MC3T3-E1; assay: Inhibition of 20S proteasome in mouse MC3T3-E1 cells at 100 nM after 48 hrs by Bradford assay; format: cell-based
In short: (§2)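 MC3T3-E1 cells seeded at 2 × 10⁶/well and treated for 48 h. Lysed in HEPES pH 7.5/EDTA/NaCl/1% Triton X-100 on ice; protein measured by Bradford. 10 μg lysate incubated with fluorogenic 20S proteasome substrate for 1 h at 37 °C in the dark, fluorescence read at 380/460 nm. Lactacystin 25 μM as reference. Mean ± SEM, three independent experiments.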

[11] = system: Calvarial osteoblast; assay: Induction of […] mRNA expression in Sprague-Dawley rat calvarial osteoblasts at 10 nM after 72 hrs by qPCR analysis in presence of noggin; format: functional, cell-based
In short: (§3)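 Rat calvarial osteoblasts treated for 72 h with 10 nM compound, 100 ng/mL BMP-2 and 50 ng/mL noggin, alone or combined. Runx-2 and osteocalcin mRNA measured by qPCR. Data are mean ± SEM from three independent experiments.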

[12] = system: Calvarial osteoblast; assay: Induction of […] mRNA expression in Sprague-Dawley rat calvarial osteoblasts at 10 nM by qPCR analysis; format: functional, cell-based; details: TDE = time-dependent effect
In short: (§4)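 Primary calvarial osteoblasts from pooled 1–2-day-old Sprague–Dawley rat pups (both sexes), released by sequential Dispase/collagenase P digestion at 37 °C. Cells kept in osteoblast differentiation medium with 10 nM compound or vehicle and sampled at several time points (24 h up to 72 h) for qPCR. Results given as fold change, mean ± SEM, triplicate.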

[13] = system: Rattus norvegicus; assay: Osteogenic activity in Sprague-Dawley rat femur drill-hole fracture model assessed as increase in bone volume/trabecular volume at 1 to 5 mg/kg/day after 2 weeks by micro-CT method relative to vehicle-treated control; format: functional, organism-based
In short: (§5)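 Same rat femoral drill-hole model: 10 rats/group, 1.0 or 5.0 mg·kg⁻¹·day⁻¹ or gum acacia vehicle for 2 weeks starting the day after injury. Femurs taken at autopsy; μCT of the drill-hole gives BV/TV, Tb.N, Tb.Th, Tb.Sp, Conn.Dens and SMI. Mean ± SEM.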

[14] = system: Rattus norvegicus; assay: Osteogenic activity in Sprague-Dawley rat femur drill-hole fracture model assessed as decrease in structure model index at 1 to 5 mg/kg/day after 2 weeks by micro-CT method relative to vehicle-treated control; format: functional, organism-based; in short: as §5
[15] = system: Calvarial osteoblast; assay: Induction of Runx mRNA expression in Sprague-Dawley rat calvarial osteoblasts at 10 nM by qPCR analysis; format: functional, cell-based; details: TDE = time-dependent effect; in short: as §4
[16] = system: Rattus norvegicus; assay: Osteogenic activity in Sprague-Dawley rat femur drill-hole fracture model assessed as increase in trabecular number at 1 to 5 mg/kg/day after 2 weeks by micro-CT method relative to vehicle-treated control; format: functional, organism-based; in short: as §5
[17] = system: Calvarial osteoblast; assay: Induction of type 1 collagen mRNA expression in Sprague-Dawley rat calvarial osteoblasts at 10 nM by qPCR analysis; format: functional, cell-based; details: TDE = time-dependent effect; in short: as §4
[18] = system: Calvarial osteoblast; assay: Induction of mineralization in Sprague-Dawley rat calvarial osteoblasts assessed as increase of mineralized nodule formation at 10 nM after 21 days by Alizarin Red S staining relative to vehicle-treated control; format: functional, cell-based
In short: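 Rat calvarial osteoblasts grown to 80% confluence, then plated at 25 000 cells/well in differentiation medium (growth medium plus 50 μg/mL ascorbic acid and […]) with 10 nM compound or vehicle. Medium changed every other day for 21 days. Cells fixed in 4% paraformaldehyde and stained with 40 mM Alizarin Red S (pH 4.5). Dye extracted with 10% acetic acid at 85 °C, neutralized, OD 405 nm read.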

[19] = system: Calvarial osteoblast; assay: Induction of BMP-2 mRNA expression in Sprague-Dawley rat calvarial osteoblasts at 10 nM by qPCR analysis; format: functional, cell-based; details: TDE = time-dependent effect; in short: as §4
[20] = species: Rattus norvegicus; assay: Osteogenic activity in Sprague-Dawley rat femur drill-hole fracture model assessed as increase in osteoblast formation after 2 weeks by calcein labeling-based confocal microscopy relative to vehicle-treated control; format: functional, organism-based; in short: as §1
[21] = system: Rattus norvegicus; assay: Osteogenic activity in Sprague-Dawley rat femur drill-hole fracture model assessed as bone formation at 1 mg/kg/day after 2 weeks by calcein labeling-based confocal microscopy relative to vehicle-treated control; format: functional; in short: as §1
[22] = system: Rattus norvegicus; assay: Osteogenic activity in Sprague-Dawley rat femur drill-hole fracture model assessed as decrease in trabecular spacing at 1 to 5 mg/kg/day after 2 weeks by micro-CT method relative to vehicle-treated control; format: functional, organism-based; in short: as §5
[23] = system: Rattus norvegicus; assay: Toxicity in Sprague-Dawley rat assessed as effect on cuspid valve BMP-2 mRNA expression at 1 to 5 mg/kg/day after 2 weeks by qPCR analysis relative to vehicle-treated control; format: organism-based; details: in vivo, 336 h
[24] = system: MC3T3-E1; assay: Inhibition of 20S proteasome in mouse MC3T3-E1 cells after 48 hrs by Bradford assay; format: cell-based; in short: as §2
[25] = system: Rattus norvegicus; assay: Toxicity in Sprague-Dawley rat assessed as effect on aorta BMP-7 mRNA expression at 1 to 5 mg/kg/day after 2 weeks by qPCR analysis relative to vehicle-treated control; format: organism-based; details: in vivo, 336 h
[26] = species: Rattus norvegicus; assay: Osteogenic activity in Sprague-Dawley rat femur drill-hole fracture model assessed as increase in osteoblast recruitment after 2 weeks by calcein labeling-based confocal microscopy relative to vehicle-treated control; format: functional, organism-based; in short: as §1
[27] = system: Rattus norvegicus; assay: Osteogenic activity in Sprague-Dawley rat femur drill-hole fracture model assessed as increase in trabecular thickness at 1 to 5 mg/kg/day after 2 weeks by micro-CT method relative to vehicle-treated control; format: functional, organism-based; in short: as §5
[28] = system: Rattus norvegicus; assay: Toxicity in Sprague-Dawley rat assessed as effect on aorta BMP-2 mRNA expression at 1 to 5 mg/kg/day after 2 weeks by qPCR analysis relative to vehicle-treated control; format: organism-based; details: in vivo, 336 h
[29] = system: Rattus norvegicus; assay: Osteogenic activity in Sprague-Dawley rat femur drill-hole fracture model assessed as increase in connection density at 1 to 5 mg/kg/day after 2 weeks by micro-CT method relative to vehicle-treated control; format: functional, organism-based; in short: as §5
[30] = species: Rattus norvegicus; assay: Osteogenic activity in Sprague-Dawley rat femur drill-hole fracture model assessed as increase in callus regeneration after 2 weeks by calcein labeling-based confocal microscopy relative to vehicle-treated control; format: functional, organism-based; in short: as §1
[31] = system: Calvarial osteoblast; assay: Induction of Runx-2 mRNA expression in Sprague-Dawley rat calvarial osteoblasts at 10 nM after 72 hrs by qPCR analysis in presence of noggin; format: functional, cell-based; in short: as §3
[32] = system: Rattus norvegicus; assay: Toxicity in Sprague-Dawley rat assessed as effect on cuspid valve BMP-4 mRNA expression at 1 to 5 mg/kg/day after 2 weeks by qPCR analysis relative to vehicle-treated control; format: organism-based; details: in vivo, 336 h

O=C(O)c1ccccc1C(=O)NC(Cc1ccccc1)C(=O)N(Cc1ccccc1)CC(OCc1ccccc1)c1ccccc1 (stereo not drawn)
Activity [1]: 100.66%
Activity [2]: 98.34%
Activity [3]: 89.8%
Activity [4]: 92.6%
Activity [5]: 103.27%

O=C(O)c1ccccc1C(=O)NC(Cc1ccccc1)C(=O)N(Cc1ccccc1)CC(O)c1ccccc1 (stereo not drawn)
fold change (FC) [6]: 3.12
Activity [7]: Non-toxic
Activity [1]: 159.5%
Activity [8]: Active
Activity [9]: Non-toxic
inhibition [10]: inactive
Activity [11]: inactive
Activity [12]: tde
Activity [13]: Active
Activity [14]: Active
Activity [15]: tde
Activity [16]: Active
Activity [17]: tde
Activity [18]: Active
Activity [19]: tde
Activity [20]: Dose-dependent effect
Activity [2]: 155.6%
fold change (FC) [21]: 2.16
Activity [3]: 140%
Activity [22]: Active
Activity [23]: Non-toxic
inhibition [24]: Dose-dependent effect
Activity [25]: Non-toxic
Activity [26]: Dose-dependent effect
Activity [27]: Active
Activity [28]: Non-toxic
Activity [29]: Active
Activity [30]: Dose-dependent effect
Activity [4]: 133%
Activity [5]: 137.2%
Activity [31]: inactive
Activity [32]: Non-toxic

O=C(O)c1ccccc1C(=O)NC(Cc1ccccc1)C(=O)NCCc1ccccc1 (stereo not drawn)
Activity [1]: 122.8%
Activity [8]: Active
Activity [2]: 114.24%
Activity [3]: 111%
Activity [4]: 132%
Activity [5]: 166.11%

O=C(O)c1ccccc1C(=O)NC(Cc1ccccc1)C(=O)NCC(OCc1ccccc1)c1ccccc1 (stereo not drawn)
Activity [1]: 107.27%
Activity [2]: 101.32%
Activity [3]: 87.8%
Activity [4]: 93.6%
Activity [5]: 117.2%

Cc1ccc(S(=O)(=O)OC(CNC(=O)C(Cc2ccccc2)NC(=O)c2ccccc2C(=O)O)c2ccccc2)cc1 (stereo not drawn)
Activity [1]: 131.75%
Activity [2]: 111.78%
Activity [3]: 119%
Activity [4]: 104%
Activity [5]: 114.88%

CC(=O)OC(CNC(=O)C(Cc1ccccc1)NC(=O)c1ccccc1C(=O)O)c1ccccc1 (stereo not drawn)
Activity [1]: 98.67%
Activity [2]: 98.33%
Activity [3]: 106%
Activity [4]: 103%
Activity [5]: 96.03%

CC(=O)OC(CN(Cc1ccccc1)C(=O)C(Cc1ccccc1)NC(=O)c1ccccc1C(=O)O)c1ccccc1 (stereo not drawn)
Activity [1]: 89.49%
Activity [2]: 83.45%
Activity [3]: 88.7%
Activity [4]: 100.6%
Activity [5]: 98.76%

N#CC(CN(Cc1ccccc1)C(=O)C(Cc1ccccc1)NC(=O)c1ccccc1C(=O)O)c1ccccc1 (stereo not drawn)
Activity [1]: 97.35%
Activity [2]: 89.28%
Activity [3]: 83.6%
Activity [4]: 92.6%
Activity [5]: 96.69%

O=C(OC(CN(Cc1ccccc1)C(=O)C(Cc1ccccc1)NC(=O)c1ccccc1C(=O)O)c1ccccc1)c1ccccc1 (stereo not drawn)
Activity [1]: 107.69%
Activity [2]: 103.15%
Activity [3]: 98.4%
Activity [4]: 112%
Activity [5]: 103.15%

Cc1ccc(S(=O)(=O)OC(CN(Cc2ccccc2)C(=O)C(Cc2ccccc2)NC(=O)c2ccccc2C(=O)O)c2ccccc2)cc1 (stereo not drawn)
Activity [1]: 141.67%
Activity [2]: 109.39%
Activity [3]: 122%
Activity [4]: 111%
Activity [5]: 98.7%

Source: ChEMBL document CHEMBL2169743, “Identification of novel 2-((1-(benzyl(2-hydroxy-2-phenylethyl)amino)-1-oxo-3-phenylpropan-2-yl)carbamoyl)benzoic acid analogues as BMP-2 stimulators” (J Med Chem, 2012)
